{"source": "ChEMBL document CHEMBL4382230", "about": "“Structure-activity relationships, biological evaluation and structural studies of novel pyrrolonaphthoxazepines as antitumor agents” (Eur J Med Chem, 2019)", "key": {"NB-4 [1]": {"system": "NB-4", "assay": "Cell cycle arrest in human NB4 cells at 50 to 10000 nM after 24 hrs by propidium iodide staining-based flow cytometric analysis", "assay_type": "functional", "in_short": "(§1)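 NB4 cultured at 37 °C, 5% CO2 in RPMI-1640 with 10% heat-inactivated FBS. Treated at 50 and 100 nM, 1 and 10 μM for 24 h. Cells fixed/permeabilized in 70% ethanol overnight at 4 °C, then given RNase and 20 μg/ml PI for 30 min. Doublets excluded, 20,000 events per sample; cell-cycle phase distribution analysed.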"}, "HL-60 [2]": {"system": "HL-60", "assay": "Induction of autophagy in human HL60 cells assessed as […] in LC3B-2 levels at 10 uM after 16 hrs in presence of lysosomal inhibitor chloroquine by immunoblot analysis", "assay_type": "functional, cell-based", "in_short": "(§2)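 HL-60 in serum-supplemented RPMI 1640, or starved in Earle's Balanced Salts for 15 min beforehand, then treated with 10 μM compound with or without 40 μM chloroquine for 1 h 45 min or 16 h. LC3B-II measured by immunoblot, densitometry normalized to actin, three independent experiments, Student's T-test.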"}, "NIH3T3 [3]": {"system": "NIH3T3", "assay": "Cytotoxicity against mouse NIH/3T3 cells harboring MDR G185 after 48 hrs by MTT assay", "assay_type": "functional, cell-based", "conditions": "NIH3T3, 48 h", "in_short": "(§3)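 Cells seeded at 12,000 to 17,000 per well depending on line, incubated overnight, then given serial dilutions of ligand for 48 h. MTT at 2.5 mg/mL added for 4 h at 37 °C, formazan solubilized overnight (10% SDS, 45% dimethylformamide, pH 5.5), absorbance read at 595/690 nm. IC50 from log-dose response curves; mean ± SE of three independent assays.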"}, "[4]": {"assay": "Apparent solubility of compound in sodium phosphate buffer at 15 uM after 20 mins", "assay_type": "physicochemical"}, "HL-60 [5]": {"system": "HL-60", "assay": "Induction of autophagy in serum starved human HL60 cells assessed as increase in LC3B-2 levels at 10 uM after 105 mins by immunoblot analysis", "assay_type": "functional, cell-based", "in_short": "as §2"}, "[6]": {"assay": "Ratio of IC50 for human A2780AD cells to IC50 for human A2780 cells", "assay_type": "functional", "in_short": "(§4)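 Relative resistance: IC50 in the P-gp overexpressing resistant line divided by IC50 in the parental line. Both IC50s came from the 48 h MTT assay (serial dilutions, absorbance at 595/690 nm, log-dose response curves, three independent assays).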"}, "NB-4 [7]": {"system": "NB-4", "assay": "Cell cycle arrest in human NB4 cells assessed as accumulation of cells at G2/M phase at 50 to 10000 nM after 24 hrs by propidium iodide staining-based flow cytometric analysis", "assay_type": "functional", "in_short": "as §1"}, "NB-4 [8]": {"system": "NB-4", "assay": "Induction of differentiation in human NB4 cells at 500 nM after 24 hrs in presence of ATRA by CD11c staining-based flow cytometric analysis", "assay_type": "functional, cell-based", "in_short": "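NB4 exposed to 0.5 μM compound together with 1 μM ATRA for 24 h. Cells stained with PE-conjugated CD11c (mouse IgG1-PE control) for 1 h at 4 °C in the dark, washed, resuspended in PBS with propidium iodide (0.25 μg/mL), then analysed by flow cytometry. Biological triplicates, mean ± S.E.M.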"}, "Tubulin (Homo sapiens) [9]": {"biological_target": "T1, Tubulin (Homo sapiens) (UniProt P68371+Q9H4B7+P0DPH7+P68366+Q13509+Q71U36+P04350+Q3ZCM7+P07437+P68363+Q9BQE3+Q6PEY2+Q13885+Q9BVA1+Q9BUF5)", "assay": "Binding affinity to tubulin (unknown origin) by analytical ultracentrifugation"}, "HL-60 [10]": {"system": "HL-60", "assay": "Induction of autophagy in serum starved human HL60 cells assessed as increase in LC3B-2 levels at 10 uM after 105 mins in presence of lysosomal inhibitor chloroquine by immunoblot analysis", "assay_type": "functional, cell-based", "in_short": "as §2"}, "[11]": {"assay": "Ratio of IC50 for mouse NIH/3T3 cells harboring MDR G185 to IC50 for mouse NIH/3T3 cells", "in_short": "as §4"}, "[12]": {"assay": "Cytotoxicity against human A2780AD cells after 48 hrs by MTT assay", "assay_type": "functional, cell-based", "in_short": "as §3"}, "HL-60 [13]": {"system": "HL-60", "assay": "Cell cycle arrest in human HL60 cells assessed as accumulation of cells at G2/M phase at 10 uM after 24 hrs by propidium iodide staining-based flow cytometric analysis", "assay_type": "functional", "in_short": "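HL-60 exposed to 10 μM for 24 h, vehicle 0.1% DMSO. Cells plated at 2×10^5 cells/mL, stained in PBS with 0.1% sodium citrate, 0.1% NP40 and propidium iodide for 30 min at room temperature in the dark. DNA content by flow cytometry; G2/M fraction reported.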"}, "Tubulin (Homo sapiens) [14]": {"biological_target": "T1, Tubulin (Homo sapiens)", "assay": "Inhibition of tubulin (unknown origin) polymerization at 27.5 uM measured over 70 mins by turbidity method", "assay_type": "protein-complex assay", "in_short": "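Tubulin at 25 µM in GAB buffer (10 mM sodium phosphate, 30% glycerol, 1 mM EGTA, 6 mM MgCl2, 1 mM GTP, pH 6.7) with 27.5 µM compound or DMSO vehicle. Turbidity is read at 355 nm for 70 min at 37 °C. Data are normalized to the initial stable absorbance plateau to correct for compound absorbance.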"}, "NB-4 [15]": {"system": "NB-4", "assay": "Cell cycle arrest in human NB4 cells assessed as accumulation of cells at G1 phase after 24 hrs by propidium iodide staining-based flow cytometric analysis", "assay_type": "functional", "in_short": "as §1"}, "NIH3T3 [16]": {"system": "NIH3T3", "assay": "Cytotoxicity against mouse NIH/3T3 cells after 48 hrs by MTT assay", "assay_type": "cell-based", "conditions": "NIH3T3, 48 h", "in_short": "as §3"}, "Tubulin (Homo sapiens) [17]": {"biological_target": "T1, Tubulin (Homo sapiens)", "assay": "Displacement of podophyllotoxin from tubulin (unknown origin) by ultracentrifugation method", "assay_type": "protein-complex assay"}, "A2780": {"system": "A2780", "assay": "Cytotoxicity against human A2780 cells after 48 hrs by MTT assay", "assay_type": "functional, cell-based", "conditions": "A2780, 48 h", "in_short": "as §3"}}, "note": "pIC50: −log10 of the molar value. Calls of active or inactive are those of the source. The rule behind the calls is not given here."}
{"smiles": "CC(=O)OC1=C(c2ccc3c(c2)OCO3)Oc2cc3ccccc3cc2-n2cccc21", "values": [{"measurement": "Activity", "setting": "NB-4 [1]", "result": "inactive"}, {"measurement": "Activity", "setting": "HL-60 [2]", "result": "Active"}, {"measurement": "pIC50", "setting": "NIH3T3 [3]", "result": 5.69}, {"measurement": "solubility at 20 min, 15 µM", "setting": "[4]", "result": 0.14, "unit": "µM"}, {"measurement": "Activity", "setting": "HL-60 [5]", "result": "Active"}, {"measurement": "Ratio IC50", "setting": "[6]", "result": 3.46}, {"measurement": "Activity", "setting": "NB-4 [7]", "result": "Active"}, {"measurement": "Activity", "setting": "NB-4 [8]", "result": "Active"}, {"measurement": "Kb", "setting": "Tubulin (Homo sapiens) [9]", "result": 2, "unit": "×10⁷ /M"}, {"measurement": "Activity", "setting": "HL-60 [10]", "result": "Active"}, {"measurement": "Ratio IC50", "setting": "[11]", "result": 0.73}, {"measurement": "pIC50", "setting": "[12]", "result": 5.15}, {"measurement": "Activity", "setting": "HL-60 [13]", "result": "Active"}, {"measurement": "inhibition", "setting": "Tubulin (Homo sapiens) [14]", "result": "Active"}, {"measurement": "Activity", "setting": "NB-4 [15]", "result": "Dose-dependent effect"}, {"measurement": "pIC50", "setting": "NIH3T3 [16]", "result": 5.56}, {"measurement": "inhibition", "setting": "Tubulin (Homo sapiens) [17]", "result": "Active"}, {"measurement": "pIC50", "setting": "A2780", "result": 5.69}]}
